According to ChEMBL document CHEMBL1125228, “A 3-D model for 5-HT1A-receptor agonists based on stereoselective methyl-substituted and conformationally restricted analogues of 8-hydroxy-2-(dipropylamino)tetralin” (J Med Chem, 1991):
Where “and” joins values, the source holds several entries; their conditions need not be identical. Equal values may be shown once.

How the values were obtained:
[1] = biological target: Serotonin (5-HT) receptor (Rattus norvegicus) (UniProt P35563+P35365+P32305+P31388+Q9JJ16+P28564+P30994+Q62758+P08909+P14842+P30940+P35364+P19327+P28565); assay: Dose corresponding to half-maximal decrease of 5-HTP formation in the limbic and striatal parts of rat brain; assay type: functional, tissue-based
[2] = biological target: T1, Dopamine receptor (Rattus norvegicus) (UniProt P25115+P19020+P30729+P18901+P61169); assay: In vivo accumulation of DOPA in limbic of rat brain at a dose of 53 umol/kg.; assay type: functional, organism-based
Summary of the method: (§1)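 Rats, reserpine-pretreated (5 mg/kg, i.e. 9 μmol/kg sc, 6 h before) or nonpretreated, given test hydrochloride sc in the neck (injection volume 5 mL/kg). Decarboxylase inhibitor NSD 1015 (100 mg/kg ip or 60 mg/kg sc) given 30 min later; decapitation after another 30 min. Brain dissected on ice into striatum, limbic system, hemispheres, brain stem. Homogenized in 0.1 M perchloric acid with α-methyl-DOPA internal standard; DOPA measured by ion-pair reversed-phase HPLC with electrochemical detection.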

[3] = biological target: T1, Dopamine receptor (Rattus norvegicus); assay: In vivo accumulation of DOPA in hemisphere of rat brain at a dose of 53 umol/kg.; assay type: functional, organism-based; summary of the method: as §1
Rattus norvegicus [4] = assay: In vivo accumulation of DOPA in striatum of rat brain at a dose of 0.32 umol/kg.; assay type: functional; summary of the method: as §1
Rattus norvegicus [5] = assay: In vivo accumulation of 5-HT in limbic of rat brain at a dose of 1 umol/kg.; assay type: functional
Summary of the method: (§2)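 Hydrochlorides given sc in the neck (5 mL/kg) to rats, either untreated or reserpine-pretreated (5 mg/kg sc, 6 h before). Decarboxylase inhibitor NSD 1015 (100 mg/kg ip or 60 mg/kg sc) given 30 min later; rats decapitated after another 30 min. Striatum, limbic system, hemispheres and brain stem dissected on ice and homogenized in 0.1 M perchloric acid with α-methyl-DOPA internal standard. DOPA, DA, 5-HTP and 5-HT measured by ion-pair reversed-phase HPLC with electrochemical detection.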

Rattus norvegicus [6] = assay: In vivo accumulation of 5-HTP in limbic of rat brain at a dose of 3.2 umol/kg.; assay type: functional; summary of the method: as §2
Rattus norvegicus [7] = assay: In vivo accumulation of 5-HTP in limbic of rat brain at a dose of 1 umol/kg.; assay type: functional; summary of the method: as §2
Rattus norvegicus [8] = assay: In vivo accumulation of 5-HT in limbic of rat brain at a dose of 0.32 umol/kg.; assay type: functional; summary of the method: as §2
Rattus norvegicus [9] = assay: In vivo accumulation of DOPA in striatum of rat brain at a dose of 1 umol/kg.; assay type: functional; summary of the method: as §1
Rattus norvegicus [10] = assay: In vivo accumulation of DOPA in brain stem of rat brain at a dose of 3.2 umol/kg.; assay type: functional; summary of the method: as §2
Rattus norvegicus [11] = assay: In vivo accumulation of DOPA in limbic of rat brain at a dose of 1 umol/kg.; assay type: functional; summary of the method: as §1
Rattus norvegicus [12] = assay: In vivo accumulation of DOPA in hemisphere of rat brain at a dose of 3.2 umol/kg.; assay type: functional; summary of the method: as §1
Rattus norvegicus [13] = assay: In vivo accumulation of 5-HTP in hemisphere of rat brain at a dose of 1 umol/kg.; assay type: functional; summary of the method: as §2
Rattus norvegicus [14] = assay: In vivo accumulation of 5-HT in striatum of rat brain at a dose of 3.2 umol/kg.; assay type: functional; summary of the method: as §2
Rattus norvegicus [15] = assay: In vivo accumulation of 5-HTP in hemisphere of rat brain at a dose of 3.2 umol/kg.; assay type: functional; summary of the method: as §2
Rattus norvegicus [16] = assay: In vivo accumulation of DOPA in limbic of rat brain at a dose of 3.2 umol/kg.; assay type: functional; summary of the method: as §1
Rattus norvegicus [17] = assay: In vivo accumulation of 5-HTP in brain stem of rat brain at a dose of 1 umol/kg.; assay type: functional; summary of the method: as §2
Rattus norvegicus [18] = assay: In vivo accumulation of DOPA in brain stem of rat brain at a dose of 0.32 umol/kg.; assay type: functional; summary of the method: as §2
Rattus norvegicus [19] = assay: In vivo accumulation of 5-HTP in brain stem of rat brain at a dose of 3.2 umol/kg.; assay type: functional; summary of the method: as §2
Rattus norvegicus [20] = assay: In vivo accumulation of 5-HTP in striatum of rat brain at a dose of 0.32 umol/kg.; assay type: functional; summary of the method: as §2
Rattus norvegicus [21] = assay: In vivo accumulation of 5-HT in limbic of rat brain at a dose of 3.2 umol/kg.; assay type: functional; summary of the method: as §2
Rattus norvegicus [22] = assay: In vivo accumulation of 5-HTP in hemisphere of rat brain at a dose of 0.32 umol/kg.; assay type: functional; summary of the method: as §2
Rattus norvegicus [23] = assay: In vivo accumulation of 5-HTP in brain stem of rat brain at a dose of 0.32 umol/kg.; assay type: functional; summary of the method: as §2
Rattus norvegicus [24] = assay: In vivo accumulation of DOPA in striatum of rat brain at a dose of 3.2 umol/kg.; assay type: functional; summary of the method: as §1
Rattus norvegicus [25] = assay: In vivo accumulation of DOPA in hemisphere of rat brain at a dose of 0.32 umol/kg.; assay type: functional; summary of the method: as §1
Rattus norvegicus [26] = assay: In vivo accumulation of DA in striatum of rat brain at a dose of 3.2 umol/kg.; assay type: functional; summary of the method: as §2
Rattus norvegicus [27] = assay: In vivo accumulation of 5-HT in striatum of rat brain at a dose of 0.32 umol/kg.; assay type: functional; summary of the method: as §2
Rattus norvegicus [28] = assay: In vivo accumulation of DA in striatum of rat brain at a dose of 0.32 umol/kg.; assay type: functional; summary of the method: as §2
Rattus norvegicus [29] = assay: In vivo accumulation of DA in striatum of rat brain at a dose of 1 umol/kg.; assay type: functional; summary of the method: as §2
Rattus norvegicus [30] = assay: In vivo accumulation of 5-HTP in limbic of rat brain at a dose of 0.32 umol/kg.; assay type: functional; summary of the method: as §2
Rattus norvegicus [31] = assay: In vivo accumulation of DOPA in brain stem of rat brain at a dose of 1 umol/kg.; assay type: functional; summary of the method: as §2
Rattus norvegicus [32] = assay: In vivo accumulation of 5-HTP in striatum of rat brain at a dose of 1 umol/kg.; assay type: functional; summary of the method: as §2
Rattus norvegicus [33] = assay: In vivo accumulation of 5-HTP in striatum of rat brain at a dose of 3.2 umol/kg.; assay type: functional; summary of the method: as §2
Rattus norvegicus [34] = assay: In vivo accumulation of DOPA in limbic of rat brain at a dose of 0.32 umol/kg.; assay type: functional; summary of the method: as §1
Rattus norvegicus [35] = assay: In vivo accumulation of 5-HT in striatum of rat brain at a dose of 1 umol/kg.; assay type: functional; summary of the method: as §2

SMILES: CCCN1CCC[C@H]2Cc3cccc(O)c3C[C@H]21
- ED50 [1]: > 0.05 mg/kg
- Control [2]: 76.9% and 83.2%
- Control [3]: 116%

SMILES: CCCN1CCC[C@@H]2c3c(O)cccc3CC[C@H]21
- Control (Rattus norvegicus [4]): 109.4%
- Control (Rattus norvegicus [5]): 119.3%
- Control (Rattus norvegicus [6]): 50.3%
- Control (Rattus norvegicus [7]): 58.5%
- Control (Rattus norvegicus [8]): 108.1%
- Control (Rattus norvegicus [9]): 116.2%
- Control (Rattus norvegicus [10]): 125.1%
- Control (Rattus norvegicus [11]): 85.5% and 95.2%
- Control (Rattus norvegicus [12]): 119%
- Control (Rattus norvegicus [13]): 51.9%
- Control (Rattus norvegicus [14]): 128.8%
- Control (Rattus norvegicus [15]): 50.6%
- Control (Rattus norvegicus [16]): 111.4% and 118.2%
- Control (Rattus norvegicus [17]): 65.3%
- Control (Rattus norvegicus [18]): 87%
- Control (Rattus norvegicus [19]): 59.9%
- Control (Rattus norvegicus [20]): 69.9%
- Control (Rattus norvegicus [21]): 144.1%
- Control (Rattus norvegicus [22]): 70.9%
- Control (Rattus norvegicus [23]): 76.1%
- Control (Rattus norvegicus [24]): 99.6%
- Control (Rattus norvegicus [25]): 111%
- Control (Rattus norvegicus [26]): 120.2%
- Control (Rattus norvegicus [27]): 107.1%
- Control (Rattus norvegicus [28]): 110.6%
- Control (Rattus norvegicus [29]): 129.5%
- Control (Rattus norvegicus [30]): 85.1%
- Control (Rattus norvegicus [31]): 102.9%
- Control (Rattus norvegicus [32]): 56.3%
- Control (Rattus norvegicus [33]): 34%
- Control (Rattus norvegicus [34]): 91.1% and 114.1%
- Control (Rattus norvegicus [35]): 113.2%
